Compounds with a hit are over-represented: about 0.55% of the library has one in this group of screens.
zfTRPN1 agonist – zebrafish TRPN1 (NompC) channel agonism | activation, % at 3 µM | HEK293 zebrafish TRPN1-YFP, Fluo-8 calcium fluorescence; 100% = response to 87 µM carbachol | hit rate 0.18% among 220,000;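 active = activation above its plate's cutoff, the mean activation of test wells on that plate plus 3 SD, cut at about 19% in these data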;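 note: 0% = DMSO alone and 100% = 87 µM carbachol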
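System: zebrafish TRPN1-YFP in HEK293 cells / Dosing: 3 µM single point / Timing: dye loading 1 h at 37 °C, then 30 min room temperature / Signal: Fluo-8 calcium fluorescence, excitation 470-495 nm, emission 515-575 nm / Read-out basis: percent activation from peak over basal fluorescence ratio, control-normalized / Control set: high carbachol 87 µM, low DMSO alone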
TRPML3 agonist – agonists of human TRPML3 channel; Q8TDD5; HEK293 TRPML3-YFP, Fluo-8 calcium fluorescence; 100% = the carbachol control signal; activation, % at 3 µM; hit rate 0.29% among 220,000; AID 1448;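 active = activation above its plate's cutoff, the mean activation of the plate's test wells plus 3 SD, cut at about 12% in these data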;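 note: 0% = DMSO only wells and 100% = carbachol wells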
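Test system: HEK293 cells stably carrying human TRPML3-YFP; Doses: single dose, 3 µM final nominal compound, 0.3% DMSO final; Schedule: dye loading 1 h 37 °C then 30 min ambient, 125 s read; Technique: Fluo-8 calcium fluorescence; Benchmarks: high control carbachol 87 µM, low control DMSO.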
V1aR counter – counter-screen for oxytocin receptor agonists: human V1a receptor agonists; CHO-V1R cells, Fluo-8 calcium fluorescence, agonist mode; 0% DMSO, 100% 3 nM vasopressin; activation, % at 3 µM; hit rate 0.25% among 320,000;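 active = activation above the mean activation of all tested compounds plus 3 SD, per screening run, cut at about 20% in these data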;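 note: signal is peak over basal fluorescence ratio across a 100 second FLIPR read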
Target sequence (P37288 whole entry, looked up): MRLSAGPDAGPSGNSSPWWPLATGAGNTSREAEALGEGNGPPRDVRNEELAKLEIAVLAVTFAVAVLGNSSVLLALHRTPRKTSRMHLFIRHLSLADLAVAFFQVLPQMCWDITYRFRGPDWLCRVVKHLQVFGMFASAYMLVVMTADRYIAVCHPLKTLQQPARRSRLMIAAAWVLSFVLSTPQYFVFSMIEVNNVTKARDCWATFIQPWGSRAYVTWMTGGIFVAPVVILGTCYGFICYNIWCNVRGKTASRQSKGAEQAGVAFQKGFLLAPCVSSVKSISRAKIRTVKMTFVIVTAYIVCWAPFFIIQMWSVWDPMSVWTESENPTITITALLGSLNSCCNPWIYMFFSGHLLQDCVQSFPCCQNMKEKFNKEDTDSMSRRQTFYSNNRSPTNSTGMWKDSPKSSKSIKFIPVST
OXTR potentiate – human OXTR potentiation; hit rate 0.061% among 320,000; P30559; CHO-OTR cells, Fluo-8 calcium fluorescence, potentiator mode; 0% = oxytocin EC15, 100% = EC100; activation, % at 3 µM;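 active = activation above that plate's cutoff, the mean activation of tested compounds plus 3 SD, cut at about 6.6% in these data, passing the limit was not always enough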;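 note: 100% uses oxytocin at 75 nM as the full agonist control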
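test system = CHO-OTR cells, human receptor | compound = single-point 3.0 µM | schedule = 6 min compound pre-incubation at room temperature, 100 s kinetic read | signal = Fluo-8 no-wash calcium dye fluorescence, excitation 470-495 nm, emission 515-575 nm | repeats = single well per compound, singlicate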
OXTR agonist – agonists of human oxytocin receptor; CHO-OTR cells, Fluo-8 calcium fluorescence; normalized: DMSO 0%, oxytocin 100%; P30559; activation, % at 3 µM; hit rate 0.32% among 320,000;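 active = activation above the mean of all tested compounds plus 3 SD, cutoff set per screening run, cut at about 20% in these data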;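 note: peak over basal fluorescence ratio from a 100 s FLIPR kinetic read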
The depositor's hits bear a star; nt = no result shown.

SMILES	zfTRPN1 agonist	TRPML3 agonist	V1aR counter	OXTR potentiate	OXTR agonist
Cc1nn(CC(=O)N2CCN(c3ccc(Cl)cc3)CC2)c(=O)c2cccn12	nt	nt	3	-6	1
COc1ccc(C)cc1NC(=O)c1ccccc1NS(=O)(=O)c1ccc(Cl)s1	22*	14*	8	-16	13
Cc1ccc(NC(=O)Nc2cccc([N+](=O)[O-])c2)cc1F	23*	12*	8	-13	16
CCOc1ccc(NS(=O)(=O)c2ccc(C(=O)NCC(c3cccs3)N3CCOCC3)cc2)cc1 (configuration not stated)	nt	nt	26*	-21	26*
Cc1ccc(CNC(=O)Cn2cnc3c(NC(=O)OCc4ccccc4)ncnc32)o1	nt	nt	0	0	0
Cc1ccc(NC(=S)NNc2ncc(C(F)(F)F)cc2Cl)c(C)c1	0	0	4	-16	9
CCN(CC)S(=O)(=O)c1ccc(C(=O)Nc2nnc(-c3ccco3)o2)cc1	-1	-1	-1	-1	-1
O=S(=O)(c1cnc(Cl)c(Cl)c1)N1CCc2ccccc21	-2	16*	-1	-5	-3
CN(C(=O)c1ccc(NC(=O)Cc2ccc([N+](=O)[O-])cc2)cc1)C1CC1	nt	nt	30*	-9	38*
COc1cccc(OC)c1C(=O)OCc1c(-c2ccccc2)ncc2ccccc12	nt	nt	-1	-4	-1
CCc1ccc(-c2nc(CN3CCC(C(=O)N4CCN(c5ccccn5)CC4)CC3)c(C)o2)cc1	0	1	14	-11	17
Cc1oc(-c2cccs2)nc1CNC[C@H]1O[C@@H](n2cnc3c(N)ncnc32)[C@H](O)[C@@H]1O	nt	nt	0	3	0
CC1(c2ccc(OC(F)F)cc2)NC(=O)N(CC(=O)Nc2cccnc2Cl)C1=O (configuration not stated)	nt	nt	48*	-22	60*
Cc1cc(C)nc(/N=C(\N)Nc2ccc(OCc3ccccc3)cc2)n1	111*	102*	77*	-18	75*
COc1ccc(CNS(=O)(=O)c2cc(CN3C(=O)c4cccnc4C3=O)ccc2OC)cc1	nt	nt	0	-11	11
CCOc1ccc(-c2c(C(=O)N/N=C/c3ccc(OC)cc3)nnn2-c2nonc2N)cc1	1	1	27*	-4	37*
CCN(CC)C(=O)CSC(Nc1ccc(F)cc1)=C(C#N)C#N	9	5	6	-12	8
O=C1/C(=C/c2ccccc2)Nc2ccccc21	1	0	42*	-9	46*
CCCn1c(=O)c(C(=O)NNC(=O)c2ccccc2Cl)c(O)c2ccccc21	nt	nt	30*	-16	40*
Cc1cc(C)n(-c2cc(N3CCN(C(=O)c4ccccc4C)CC3)ccc2[N+](=O)[O-])n1	4	0	3	0	5
CCOC(=O)/C(=C/C=C1\Sc2ccccc2N1CC)C(C)=O	51*	23*	49*	-17	46*
C#CCOCCOCCOCCNc1nc(N2CCN(C(=O)CCCCCCCCCCNC(=O)[C@H](CCCCN)n3cc(CCO)nn3)CC2)nc(N2CCN(C(=O)CCCCCCCCCCNC(=O)[C@@H]([C@H](C)O)n3cc(C)nn3)CC2)n1	nt	nt	12	-8	1
COc1ccc(C2CC3(CC(C)(C)NC(SC)=N3)Oc3cc(O)cc(C)c32)cc1 (configuration not stated)	1	1	51*	-10	39*
CC(=O)N1C(=O)C(=C2C=C(C)OC(C)=C2)c2ccccc21	26*	0	-2	2	-2
CCc1ccc([C@@H]2CC=C(C(=O)O)CN2S(=O)(=O)c2ccc(C)cc2)cc1	nt	nt	1	-9	2
SMILES	zfTRPN1 agonist	TRPML3 agonist	V1aR counter	OXTR potentiate	OXTR agonist
CC(C)(C)C(=O)NC(=S)NNC(=O)c1sc2ccccc2c1Cl	49*	23*	112*	-21	99*
CC(C)Cc1ccc(C(C)C(=O)Nc2ccccc2O)cc1 (configuration not stated)	46*	22*	40*	-34	42*
O=C(/C=C/c1cccc(O)c1)c1cccnc1	1	4	1	-2	1
Cc1ccc(N2C(=O)c3cccc4c(C(=O)O)ccc(c34)C2=O)cc1	1	1	1	-1	1
CCOC(=O)CN1C(=O)S/C(=C/c2ccc3c(c2)n(C)c(=O)n3C)C1=O	0	0	0	-2	1
Cc1cc(N2CCCC2)ccc1/C=C1\NC(=S)N(C)C1=O	14	9	49*	-20	54*
C#CCOCCOCCOCCNc1nc(N2CCN(C(=O)CCCCCCCCCCNC(=O)[C@H]([C@@H](C)CC)n3cc(CCCCCN)nn3)CC2)nc(N2CCN(C(=O)CCCCCCCCCCNC(=O)[C@@H]([C@H](C)O)n3cc(C)nn3)CC2)n1	nt	nt	58*	-13	37*

Screens: PubChem BioAssay, The Scripps Research Institute Molecular Screening Center
